Tests used:
Type in all cases: ADME, organism-based
Conditions in all cases: in vivo
[1] = system: Homo sapiens; test: Drug excretion in healthy white human with SLCO1B1 521TC/CYP2C8*1/*3 combined genotype treated with 2 mg, po repaglinide
Method in brief: (§1)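 Urine was collected before a single 2 mg oral dose and over 0–4, 4–8, 8–12, 12–16 and 16–24 h. Metabolites M1 and M4 were measured by LC-MS/MS. With no reference standards, amounts were expressed in arbitrary units as the peak area ratio to diclofenac internal standard. Ae0-24h is the sum of amounts over the collection periods.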

[2] = Drug excretion in healthy white human urine with CYP2C8*1/*3 genotype at 2 mg, po up to 24 hrs; method in brief: as §1
[3] = system: Homo sapiens; test: Drug excretion in healthy white human with SLCO1B1 521TT/CYP2C8*1/*1 combined genotype treated with 2 mg, po repaglinide; method in brief: as §1
[4] = system: Homo sapiens; test: Drug excretion in healthy white human with SLCO1B1 521TT/CYP2C8*3/*3 combined genotype treated with 2 mg, po repaglinide; method in brief: as §1
[5] = Drug excretion in healthy white human urine with CYP2C8*3/*3 genotype at 2 mg, po up to 24 hrs; method in brief: as §1
[6] = system: Homo sapiens; test: Drug excretion in healthy white human with SLCO1B1 521CC/CYP2C8*1/*3 combined genotype treated with 2 mg, po repaglinide; method in brief: as §1
[7] = system: Homo sapiens; test: Drug excretion in healthy white human with SLCO1B1 521TT/CYP2C8*1/*3 combined genotype treated with 2 mg, po repaglinide; method in brief: as §1
[8] = system: Homo sapiens; test: Drug excretion in healthy white human with SLCO1B1 521CC/CYP2C8*3/*3 combined genotype treated with 2 mg, po repaglinide; method in brief: as §1
[9] = Drug excretion in healthy white human urine with CYP2C8*1/*1 genotype at 2 mg, po up to 24 hrs; method in brief: as §1
[10] = system: Homo sapiens; test: Drug excretion in healthy white human with SLCO1B1 521TC/CYP2C8*1/*1 combined genotype treated with 2 mg, po repaglinide; method in brief: as §1
[11] = system: Homo sapiens; test: Drug excretion in healthy white human urine at 2 mg, po up to 24 hrs; method in brief: as §1
[12] = system: Homo sapiens; test: Drug excretion in healthy white human with SLCO1B1 521TC/CYP2C8*3/*3 combined genotype treated with 2 mg, po repaglinide; method in brief: as §1

SMILES	Ae [1] [a.u.]	Ae [2] [a.u.]	Ae [3] [a.u.]	Ae [4] [a.u.]	Ae [5] [a.u.]	Ae [6] [a.u.]	Ae [7] [a.u.]	Ae [8] [a.u.]	Ae [9] [a.u.]	Ae [10] [a.u.]	Ae [11] [a.u.]	Ae [12] [a.u.]
CCOc1cc(CC(=O)N[C@@H](CC(C)C)c2ccccc2N2CCCC(O)C2)ccc1C(=O)O (some centres undefined)	197.8	212.4	181.7	79.4	336.7	155.1	226.4	268.6	184.2	191.7	217.8	471.7
CCOc1cc(CC(=O)N[C@@H](CC(C)C)c2ccccc2N)ccc1C(=O)O	33.3	42.6	57	53.1	53.3	41.4	47.5	29.1	52.8	39.9	48.3	52.8

From ChEMBL document CHEMBL3526119, “Effect of the CYP2C8 genotype on the pharmacokinetics and pharmacodynamics of repaglinide” (Drug Metab Dispos, 2011)
